Sampled rows, rich in hits. Any-hit rate of the full collection: about 1.1%.
Yeast tox: yeast growth toxicity, wild-type and mutant, primary screen, cytotoxicity control for eIF2B function restoration project, wild-type and eIF2Bepsilon R284H mutant, A595 | S. cerevisiae wild-type growth, A595 turbidity, 16 h | growth inhibition, % at 25 µM (by protocol) | actives 0.3% (n = 30,000) | AID 685, 2007;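 active = mutant and wild-type yeast strains alike exhibit over 30% growth inhibition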;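 note: 0% = untreated cell controls and 100% = YPD media blanks without cells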
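Incubation: 16 h growth with compound, 30 °C; Material: S. cerevisiae wild-type or eIF2Bepsilon-R284H mutant strain; Signal: turbidity measured as absorbance at 595 nm; Medium: YPD yeast growth medium; Measure: growth inhibition (%) versus cell controls and blanks; Doses: 25 µM single dose.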
Yeast eIF2B: GCN4-lacZ reporter reduction in eIF2B-epsilon mutant yeast, primary screen, S. cerevisiae, eIF2B-epsilon R284H, Beta-Glo luminescence; inhibition, % at 25 µM (by protocol); actives 0.91% (n = 27,000); AID 688, 2007;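 active = mutant luminescence inhibited past about 50% while wild type luminescence and mutant growth stay under set limits, limit read from the data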
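System: Yeast eIF2B-epsilon R284H mutant carrying GCN4–beta-galactosidase fusion | Read-out basis: Percent inhibition, luminescence and growth | Compound: 25 µM single dose | Times: 16 h at 30 °C exposure | Measured by: Luminescence and A595 | Buffer or medium: YPD medium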
* = called active by the depositor; ? = inconclusive; . = no result given.

SMILES	Yeast tox	Yeast eIF2B
CN1C(=O)C(CC(=O)Nc2ccc3c(c2)Cc2ccccc2-3)N(C)C1=O (stereo unspecified)	20.9	-9.1
COc1ccc(S(=O)(=O)CCC(=O)N2c3ccccc3CC2C)cc1 (stereo unspecified)	-3.6	55.8*
Cc1cc(-c2nc3ccccc3o2)c2ccccc2n1	-5.6	4.7
CCCCCOC(=O)c1cc(=O)[nH]c2ccccc12	15.0	12.6
O=C(NCCc1ccccc1F)[C@@H]1CSC2c3ccccc3C(=O)N21 (stereo partly specified)	27.0	.
COC(=O)CSc1nnc2n(-c3ccc(OC)cc3)c(=O)c3c4c(sc3n12)CCCCC4	1.1	73.8*
CCOc1cccc(-c2nnc(SCC(=O)Nc3cc(C)ccc3OC)n2N)c1	-1.2	7.2
O=C(CCCN1C(=O)c2cccc3cccc(c23)C1=O)N1CCc2ccccc2C1	9.3	.
CC12CCC(C(=O)N(Cc3ccccc3)Cc3ccccc3)(OC1=O)C2(C)C (stereo unspecified)	-13.9	26.9
Cc1cc(C)cc(NS(=O)(=O)c2ccc3[nH]c(=O)[nH]c3c2)c1	-0.2	52.0*
CCc1ccc(C(=O)/C=C/c2ccc([N+](=O)[O-])o2)cc1	65.8*	.
Oc1c(Br)cc(C2N=C(c3ccccc3)NO2)cc1Br (stereo unspecified)	3.8	32.2
c1ccc2c(N3CCCC3)nc(-c3ccncc3)nc2c1	.	-3.7
O=C(Nc1cccnc1)c1ccccc1-c1nc(-c2ccccc2F)no1	23.9	10.5
COc1cc(S(=O)(=O)N2CCN=C2c2ccccc2)ccc1F	?	-19.8
CCCC(CCC(=O)NC1CCCCC1)C(=O)O (stereo unspecified)	-6.1	91.1*
COc1cc(OC)cc(C(=O)N2CCCc3ccccc32)c1	2.5	18.8
COc1cc(NS(=O)(=O)N2CCCC2)cc(OC)c1OC	8.3	1.8
CC(=O)c1cccc(-n2nnnc2SCC(=O)Nc2ccccc2N2CCCCC2)c1	7.3	19.4
CN(Cc1ccccc1)S(=O)(=O)c1ccc2c(c1)OCCO2	-4.5	.
O=C(NCCCN1CCC(Cc2ccccc2)CC1)C1CC(=O)N(C2CCCCCC2)C1 (stereo unspecified)	18.2	15.7
CCS(=O)(=O)N1CCCC(C(=O)NCCN(C)Cc2ccccc2)C1 (stereo unspecified)	10.9	62.2*
CCc1c(C)nc2cc(-c3cc(OC)cc(OC)c3)nn2c1N1CCN(CCN2CCOCC2)CC1	-2.1	.
COc1cccc(-c2nc(NCc3ccco3)c3ccccc3n2)c1O	11.6	22.5
CCCCCn1c(SCC(=O)OCC)nc2cc(C(=O)NCc3ccco3)ccc2c1=O	-7.0	56.1*
SMILES	Yeast tox	Yeast eIF2B
COc1cccc2cc(C(=O)Nc3cccnc3N3CCOCC3)c(=O)oc12	-25.2	-2.1
CCCCSc1nc2sc3c(c2c(=O)[nH]1)CCC3	-20.4	15.8
CC1(C)C(=O)N(OCc2ccccc2)C(C)(C)C(=O)N1OCc1ccccc1	29.6	.
CCS(=O)(=O)N1CCCC(C(=O)NCc2cccc(OC)c2)C1 (stereo unspecified)	0.8	-2.4
COC(=O)c1oc2ccc(Cl)cc2c1NC(C)=O	23.2	12.2
CC(C)(Oc1ccc(Cl)cc1)C(=O)Nc1ccncc1	75.7*	.
Cc1nc(N2CCN(S(=O)(=O)c3ccccc3)CC2)c2cc(-c3ccccc3)sc2n1	5.7	.
CCc1nc2ccccc2n1CC(=O)N(C(C)CC)C1CCS(=O)(=O)C1 (stereo unspecified)	5.3	5.8
COCC(=O)Nc1c(C(=O)Nc2ccccc2OC)oc2ccccc12	-16.7	10.1
O=C(Nc1cccc2ccccc12)N1CC=C(c2ccccc2)CC1	-10.8	11.9
CCNC(=O)CN(c1ccc(Cl)cc1)S(=O)(=O)c1ccccc1	-3.2	.
COc1ccc(S(=O)(=O)N2CCOCC2)c(Cl)c1Cl	1.7	9.3
COc1ccc(Cl)cc1Nc1nc(C)cc(=O)[nH]1	5.7	-21.9
O=S1(=O)C=C(Sc2nnc(-c3ccccc3)o2)c2ccccc21	76.2*	81.8
COc1ccccc1NC(=O)c1cc2ccccc2o/c1=N\O	8.8	63.9*
Nc1ccc2oc(CCc3ccccc3)nc2c1	-3.3	52.9*
O=c1[nH]ncc(NCCCO)c1Cl	11.2	17.7
CCOC(=O)c1c(NC=O)sc2c1CCC2	8.6	7.7
COC(=O)c1ccc(NC(=O)CN(c2ccc(OC)cc2)S(C)(=O)=O)cc1	3.9	19.2
O=C1c2cccc3cccc(c23)C(=O)N1c1ccncc1	44.3*	-56.0
CC(C)C1Oc2ccccc2N(CC(=O)N(Cc2ccccn2)CC2CCCO2)C1=O (stereo unspecified)	-2.2	58.9*
CC(C)CNC(=O)COc1ncnc2ccccc12	7.7	.
O=C(CCSc1nnc(-c2ccco2)o1)Nc1ccc(Cl)cc1	-32.0	57.5*
COc1cc(/C=C/C(=O)c2c(O)cc(C)oc2=O)cc(OC)c1O	11.9	11.2
CCCCNCCCCOc1ccccc1	3.5	5.0
SMILES	Yeast tox	Yeast eIF2B
Cc1nnc2sc(-c3ccncc3)nn12	4.7	64.0*
COc1ccc(Oc2c(-c3ccc(O)cc3O)n[nH]c2C)cc1	5.7	-1.3
CC(C)OC(=O)CCc1nc2ccccc2[nH]c1=O	2.1	60.9*
Cc1csc(NC(=O)c2cccn2C)n1	-4.3	51.1*
COCC(C)n1c(C)cc(C(=O)COC(=O)c2nc3nc(C)cc(C)n3n2)c1C (stereo unspecified)	15.0	-14.0
C=CCn1c(=O)/c(=C/c2cc(OC)c(OC)c(OC)c2)s/c1=C(/C#N)c1nc2ccccc2n1C	-15.1	19.6
O=c1c2ccccc2c(C=NCCc2ccccc2)c(O)n1Cc1ccccc1	17.9	-11.6
O=C(C1CCC(CNc2nc(=S)[nH]c3ccccc23)CC1)N1CCN(c2ccccn2)CC1 (stereo unspecified)	-4.9	9.2
CCCCCn1c(Br)nc2c1c(=O)n(CC(N)=O)c(=O)n2C	-10.5	10.2
COc1cccc(-c2nc(N3CCCCC3C)c3ccccc3n2)c1O (stereo unspecified)	-7.0	56.5*
CC(O)/C=C/c1ccc2ccccc2n1 (stereo unspecified)	31.4*	37.2
CSc1nc2[nH]c3c(c2c2nnnn12)CCCC3	11.9	19.3
CCCOc1ccc(C(=O)N2CCCc3ccccc32)cc1	-14.4	73.3*
COc1ccccc1NC(=O)CSc1nc(O)cc(=O)n1C	-21.1	53.2*
CCCCNS(=O)(=O)c1cccc(S(=O)(=O)N2CCCC2)c1	-9.2	52.8*
Clc1ccccc1CSc1ncccn1	8.9	15.7
CCCNC(=O)CC(NS(=O)(=O)c1ccc(Cl)cc1)c1ccco1 (stereo unspecified)	8.3	10.8
Cc1cccc(C)c1NC(=O)CSc1nc(-c2ccco2)cc(C(F)(F)F)n1	-10.9	16.9
COc1ccc(C(=O)Nc2nnc(-c3ccccc3)o2)cc1OC	13.8	20.8
N/C(Cc1ccc([N+](=O)[O-])cc1)=N\OC(=O)c1ccc2ccccc2c1	63.9*	29.1
